# Laboratory results reported in ChEMBL document CHEMBL1155292, “Synthesis, analgesic and anti-inflammatory activities evaluation of some bi-, tri- and tetracyclic condensed pyrimidines” (Eur J Med Chem, 2009).
# How the values were obtained:
# [1] = test system: Rattus norvegicus; assay: Antiinflammatory activity in albino rat assessed as inhibition of carrageenan-induced paw edema at 0.029 mmol/kg, po after 3 hrs relative to control; assay type: functional
# Outline: (§1)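 Adult albino rats of either sex, 120–150 g, six per group. Compounds at 0.029 mmol/kg suspended in saline with a few drops of Tween 80 and given by oral stomach tube. After 1 h, 0.1 ml of freshly prepared 1% carrageenan in saline injected subplantar into the right hind paw. Paw thickness measured at 1–4 h; % edema inhibition versus control; mean ± SEM; ANOVA.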
# [2] = test system: Rattus norvegicus; assay: Antiinflammatory activity in albino rat assessed as inhibition of carrageenan-induced paw edema at 0.029 mmol/kg, po after 4 hrs relative to indomethacin; assay type: functional
# Outline: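 Rat carrageenan paw edema: oral 0.029 mmol/kg in saline/Tween 80, 1 h before subplantar 0.1 ml 1% carrageenan into the right hind paw; six rats per group. Potency is % inhibition of the test compound divided by % inhibition of indomethacin at 4 h.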
# [3] = test system: Rattus norvegicus; assay: Antiinflammatory activity in albino rat assessed as inhibition of carrageenan-induced paw edema at 0.029 mmol/kg, po after 1 hr relative to control; assay type: functional; outline: as §1
# [4] = test system: Mus musculus; assay: Analgesic activity in albino mouse assessed as decrease in acetic acid-induced writhing at 8.94 mg/kg, po administered 1 hr prior to acetic acid challenge relative to control; assay type: functional
# Outline: (§2)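 Albino mice of either sex, 18–22 g, six per group. Test agents suspended in saline with a few drops of Tween 80 and given by oral stomach tube; controls handled identically without drug. After 1 h, 0.3 ml of 1% acetic acid ip. Writhing contractions counted for 30 min, starting 5 min after injection. % protection versus control mean; mean ± SEM; one-way ANOVA with post hoc test.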
# [5] = test system: Rattus norvegicus; assay: Antiinflammatory activity in albino rat assessed as inhibition of carrageenan-induced paw edema at 0.029 mmol/kg, po after 4 hrs relative to control; assay type: functional; outline: as §1
# [6] = test system: Rattus norvegicus; assay: Gastrointestinal toxicity in albino rat assessed as ulcerogenic index at 0.029 mmol/kg, po after 5 hrs; assay type: organism-based; details: in vivo
# Outline: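 Adult albino rats of either sex (120–150 g), 6 per group, got the test compounds orally by stomach tube as a suspension in saline with a few drops of tween 80. They were the same rats used in the carrageenan paw-edema test. Stomachs were then opened along the great curvature and examined for lesions or bleeding. Ulceration was recorded as the number of rats with ulcers out of 6.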
# [7] = test system: Rattus norvegicus; assay: Antiinflammatory activity in albino rat assessed as inhibition of carrageenan-induced paw edema at 0.029 mmol/kg, po after 2 hrs relative to control; assay type: functional; outline: as §1
# [8] = test system: Mus musculus; assay: Analgesic activity in albino mouse assessed as decrease in acetic acid-induced writhing at 8.59 mg/kg, po administered 1 hr prior to acetic acid challenge relative to control; assay type: functional; outline: as §2
# [9] = test system: Mus musculus; assay: Analgesic activity in albino mouse assessed as decrease in acetic acid-induced writhing at 8.68 mg/kg, po administered 1 hr prior to acetic acid challenge relative to control; assay type: functional; outline: as §2
# [10] = test system: Mus musculus; assay: Analgesic activity in albino mouse assessed as decrease in acetic acid-induced writhing at 0.4 mg/kg, po administered 1 hr prior to acetic acid challenge; assay type: functional; outline: as §2
# [11] = test system: Mus musculus; assay: Analgesic activity in albino mouse assessed as decrease in acetic acid-induced writhing at 2 mg/kg, po administered 1 hr prior to acetic acid challenge; assay type: functional; outline: as §2
# [12] = test system: Mus musculus; assay: Analgesic activity in po dosed albino mouse assessed as decrease in acetic acid-induced writhing administered 1 hr prior to acetic acid challenge; assay type: functional, organism-based; outline: as §2
# [13] = test system: Mus musculus; assay: Analgesic activity in albino mouse assessed as decrease in acetic acid-induced writhing at 1 mg/kg, po administered 1 hr prior to acetic acid challenge; assay type: functional; outline: as §2
# [14] = test system: Mus musculus; assay: Analgesic activity in albino mouse assessed as decrease in acetic acid-induced writhing at 4 mg/kg, po administered 1 hr prior to acetic acid challenge; assay type: functional; outline: as §2
# [15] = test system: Mus musculus; assay: Analgesic activity in albino mouse assessed as decrease in acetic acid-induced writhing at 8 mg/kg, po administered 1 hr prior to acetic acid challenge; assay type: functional; outline: as §2
# [16] = test system: Mus musculus; assay: Analgesic activity in albino mouse assessed as decrease in acetic acid-induced writhing at 0.8 mg/kg, po administered 1 hr prior to acetic acid challenge; assay type: functional; outline: as §2
# [17] = test system: Mus musculus; assay: Analgesic activity in albino mouse assessed as decrease in acetic acid-induced writhing at 11.75 mg/kg, po administered 1 hr prior to acetic acid challenge relative to control; assay type: functional; outline: as §2
# [18] = test system: Mus musculus; assay: Analgesic activity in albino mouse assessed as decrease in acetic acid-induced writhing at 11.49 mg/kg, po administered 1 hr prior to acetic acid challenge relative to control; assay type: functional; outline: as §2
# [19] = test system: Mus musculus; assay: Analgesic activity in albino mouse assessed as decrease in acetic acid-induced writhing at 9 mg/kg, po administered 1 hr prior to acetic acid challenge relative to control; assay type: functional; outline: as §2
# [20] = test system: Mus musculus; assay: Analgesic activity in albino mouse assessed as decrease in acetic acid-induced writhing at 10.24 mg/kg, po administered 1 hr prior to acetic acid challenge relative to control; assay type: functional; outline: as §2
# [21] = test system: Mus musculus; assay: Analgesic activity in albino mouse assessed as decrease in acetic acid-induced writhing at 8.12 mg/kg, po administered 1 hr prior to acetic acid challenge relative to control; assay type: functional; outline: as §2
# [22] = test system: Mus musculus; assay: Analgesic activity in albino mouse assessed as decrease in acetic acid-induced writhing at 7.69 mg/kg, po administered 1 hr prior to acetic acid challenge relative to control; assay type: functional; outline: as §2
# [23] = test system: Rattus norvegicus; assay: Antiinflammatory activity in albino rat assessed as inhibition of carrageenan-induced paw edema at 10 mg/kg, po; assay type: functional
# Outline: (§3)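 Rat carrageenan paw edema with oral dosing at 10, 15, 20 and 25 mg/kg, suspended in saline with Tween 80, 1 h before subplantar 0.1 ml 1% carrageenan into the right hind paw. % edema inhibition versus control at each dose; IC50 (mg/kg) derived from these four doses.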
# [24] = test system: Rattus norvegicus; assay: Antiinflammatory activity in albino rat assessed as inhibition of carrageenan-induced paw edema at 25 mg/kg, po; assay type: functional; outline: as §3
# [25] = test system: Rattus norvegicus; assay: Antiinflammatory activity in albino rat assessed as inhibition of carrageenan-induced paw edema at 20 mg/kg, po; assay type: functional; outline: as §3
# [26] = test system: Rattus norvegicus; assay: Antiinflammatory activity in albino rat assessed as inhibition of carrageenan-induced paw edema at 15 mg/kg, po; assay type: functional; outline: as §3
# [27] = test system: Rattus norvegicus; assay: Antiinflammatory activity in po dosed albino rat assessed as inhibition of carrageenan-induced paw edema; assay type: functional, organism-based
# Outline: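 Adult albino rats of either sex, 120–150 g, groups of 6. Compound suspended in saline with a few drops of tween 80, given by oral stomach tube 1 h before subplantar injection of freshly prepared 1% carrageenan (0.1 ml) in saline into right hind paw. Paw thickness read at 1–4 h; % edema inhibition versus carrageenan control; mean ± SEM, one-way ANOVA with post hoc test.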
# [28] = test system: Mus musculus; assay: Analgesic activity in albino mouse assessed as decrease in acetic acid-induced writhing at 8.36 mg/kg, po administered 1 hr prior to acetic acid challenge relative to control; assay type: functional; outline: as §2
# [29] = test system: Mus musculus; assay: Analgesic activity in albino mouse assessed as decrease in acetic acid-induced writhing at 8.47 mg/kg, po administered 1 hr prior to acetic acid challenge relative to control; assay type: functional; outline: as §2
# [30] = test system: Mus musculus; assay: Analgesic activity in albino mouse assessed as decrease in acetic acid-induced writhing at 8.33 mg/kg, po administered 1 hr prior to acetic acid challenge relative to control; assay type: functional; outline: as §2
SMILES,inhibition in vivo at 29 µmol/kg [1],relative potency at 29 µmol/kg [2],inhibition in vivo at 29 µmol/kg [3],inhibition in vivo at 29 µmol/kg [5],UI [6],inhibition in vivo at 29 µmol/kg [7],other results
CCCC/N=c1/c(C#N)c2n(c(=O)n1-c1ccccc1)CCC2,19.4%,0.81,11.2%,22.4%,Non-toxic,24%,inhibition in vivo at 8.94 mg/kg [4]: 88.7%
N#Cc1c2n(c(=O)n(-c3ccccc3)/c1=N\CCO)CCC2,25.9%,1,5.6%,27.3%,Non-toxic,22.3%,inhibition in vivo at 8.59 mg/kg [8]: 87.8%
N#CC1=C(NCCN)N(c2ccccc2)C(=O)N2CCCC12 (centres undefined),25.9%,0.61,15.7%,16.9%,,27.3%,inhibition in vivo at 8.68 mg/kg [9]: 96.3%; inhibition in vivo at 0.4 mg/kg [10]: 49.4%; inhibition in vivo at 2 mg/kg [11]: 94.4%; IC50 [12]: 0.402 mg/kg; inhibition in vivo at 1 mg/kg [13]: 90.6%; inhibition in vivo at 4 mg/kg [14]: 96%; inhibition in vivo at 8 mg/kg [15]: 96.4%; inhibition in vivo at 0.8 mg/kg [16]: 81.3%
O=C1NC(c2ccc([N+](=O)[O-])cc2)NC2=C1C1CCCN1C(=O)N2c1ccccc1 (centres undefined),14.4%,0.7,1.1%,19.2%,,14.1%,inhibition in vivo at 11.75 mg/kg [17]: 94.6%
N#Cc1c2n(c(=O)n(-c3ccccc3)/c1=N/c1cccc(C(F)(F)F)c1)CCC2,8.63%,0.34,8.97%,9.31%,,7.44%,inhibition in vivo at 11.49 mg/kg [18]: 63.8%
CCO/C=N/C1=C(C#N)C2CCCN2C(=O)N1c1ccccc1 (centres undefined),5.78%,0.18,22.4%,4.96%,Non-toxic,9.12%,inhibition in vivo at 9 mg/kg [19]: 69.8%
N#Cc1ccc(/N=c2\c(C#N)c3n(c(=O)n2-c2ccccc2)CCC3)cc1,28.1%,0.86,16.9%,23.6%,Non-toxic,28.1%,inhibition in vivo at 10.24 mg/kg [20]: 82.9%
O=C1NC(c2ccccc2[N+](=O)[O-])NC2=C1C1CCCN1C(=O)N2c1ccccc1 (centres undefined),8.65%,0.13,12.3%,3.73%,,14.1%,inhibition in vivo at 11.75 mg/kg [17]: 86.8%
CC/N=c1/c(C#N)c2n(c(=O)n1-c1ccccc1)CCC2,24.5%,1.11,7.82%,30.4%,Non-toxic,23.1%,inhibition in vivo at 8.12 mg/kg [21]: 74.4%
C/N=c1/c(C#N)c2n(c(=O)n1-c1ccccc1)CCC2,30.2%,1.27,19.1%,34.8%,Non-toxic,26.5%,inhibition in vivo at 7.69 mg/kg [22]: 74%; inhibition in vivo at 10 mg/kg [23]: 36%; inhibition in vivo at 25 mg/kg [24]: 62.7%; inhibition in vivo at 20 mg/kg [25]: 50.8%; inhibition in vivo at 15 mg/kg [26]: 43%; IC50 [27]: 17.77 mg/kg
CCO/C=N/C1=C(C#N)C2CCCN2C(=S)N1CC (centres undefined),20.9%,0.75,12.3%,20.5%,Non-toxic,19%,inhibition in vivo at 8.12 mg/kg [21]: 88.1%
N/N=C(/N)C1=C(N)N(c2ccccc2)C(=O)N2CCCC12 (centres undefined),25.9%,0.84,8.97%,23%,,27.3%,inhibition in vivo at 8.36 mg/kg [28]: 79%
C=CC/N=c1/c(C#N)c2n(c(=O)n1-c1ccccc1)CCC2,23.1%,0.52,2.23%,14.3%,Non-toxic,19%,inhibition in vivo at 8.47 mg/kg [29]: 81.1%
NC1=C(/C(N)=N\O)C2CCCN2C(=O)N1c1ccccc1 (centres undefined),21.6%,1,4.45%,27.3%,,14.9%,inhibition in vivo at 8.33 mg/kg [30]: 85.9%
